Screening results from PubChem BioAssay.
Pemphigus Ab inh = inhibitors of pemphigus antibody binding to DSG3, primary screen, biochemical, bead-based, flow cytometry, scFv-GFP | Desmoglein-3 (Homo sapiens), P32926 | DSG3-coupled beads, scFv-anti-DSG3-GFP binding; hits give low values | binding (percent of control), % at 10 µM | hit rate 0.48% among 310,000 | AID 588358, 2011;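 active = binding more than 3 SD below its plate's average and above zero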;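 also: hits lower antibody fragment binding to DSG3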
Target sequence (P32926 whole entry, looked up, the tested form may be a part): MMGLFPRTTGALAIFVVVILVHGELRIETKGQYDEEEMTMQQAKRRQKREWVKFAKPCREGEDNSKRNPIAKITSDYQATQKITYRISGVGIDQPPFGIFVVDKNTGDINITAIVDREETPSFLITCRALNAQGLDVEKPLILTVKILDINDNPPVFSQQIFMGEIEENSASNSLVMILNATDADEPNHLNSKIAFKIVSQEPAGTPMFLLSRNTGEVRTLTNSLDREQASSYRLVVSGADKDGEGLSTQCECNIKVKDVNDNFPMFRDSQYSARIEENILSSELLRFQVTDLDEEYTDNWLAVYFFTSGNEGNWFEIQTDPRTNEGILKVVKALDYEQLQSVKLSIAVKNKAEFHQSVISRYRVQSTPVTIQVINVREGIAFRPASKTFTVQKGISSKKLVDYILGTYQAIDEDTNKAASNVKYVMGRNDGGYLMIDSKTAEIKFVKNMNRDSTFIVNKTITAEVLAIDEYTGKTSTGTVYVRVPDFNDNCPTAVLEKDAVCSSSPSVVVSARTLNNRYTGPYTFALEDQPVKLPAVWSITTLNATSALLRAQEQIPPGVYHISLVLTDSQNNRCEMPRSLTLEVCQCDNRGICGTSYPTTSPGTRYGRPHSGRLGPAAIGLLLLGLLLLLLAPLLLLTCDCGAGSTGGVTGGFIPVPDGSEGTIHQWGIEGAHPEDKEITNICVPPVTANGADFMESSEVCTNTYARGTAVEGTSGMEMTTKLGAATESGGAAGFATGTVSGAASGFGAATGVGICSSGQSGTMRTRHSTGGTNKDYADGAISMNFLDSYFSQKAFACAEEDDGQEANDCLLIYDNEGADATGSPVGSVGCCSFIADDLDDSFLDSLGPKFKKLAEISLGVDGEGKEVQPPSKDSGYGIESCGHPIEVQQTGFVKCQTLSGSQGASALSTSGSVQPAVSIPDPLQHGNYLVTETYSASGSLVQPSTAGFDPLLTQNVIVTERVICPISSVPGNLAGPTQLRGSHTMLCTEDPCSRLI
CHT block = inhibitors of human choline transporter CHT | High affinity choline transporter 1 (Homo sapiens), Q9GZV3 | CHT-expressing cells, membrane potential dye, choline response; hits give low values | B-score at 10 µM | hit rate 0.86% among 310,000 | AID 488975, 2010;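 active = B-score over 3 SD under the library average, and starting fluorescence ratio not unusually high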;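 also: choline stimulus applied at its EC90 after an EC20 pre-addition; B-score computed on integrated fluorescence ratio after choline addition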
p-CIP stab down = p/CIP-EGFP fusion destabilizers, primary screen, fluorescence, F442A cells | Q05BA5 | 16 h | decrease of EGFP signal, % at 10 µM | hit rate 0.01% among 290,000 | AID 1984, 2009;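 active = EGFP signal decrease of at least 30% at 10 µM or well 3 SD below plate mean, unless failing retest; inactive = the rest, including hits failing retest or dose response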
GPR7 antag = GPR7 receptor antagonists, primary screen, cell-based, fluorescence, single concentration; GPR7-expressing cells, fluorescence antagonist assay; AID 1861, 2009; hit rate 1.1% among 290,000; inhibition, % at 4.4 µM; Neuropeptides B/W receptor type 1 (Homo sapiens), P48145; in the data active = inhibition above about 16%, passing the limit was not always enough;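 also: cells stimulated with the agonist NPW; 0% = agonist with vehicle and 100% = vehicle without agonist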
CHT PAM = CHT positive allosteric modulators, primary screen, cell-based, membrane potential dye, choline EC20; High affinity choline transporter 1 (Homo sapiens), Q9GZV3; CHT-expressing cells; hits give high values; LV-AA mutant CHT in HEK293 cells; B-score at 10 µM; hit rate 0.49% among 310,000;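 active = initial fluorescence not abnormally high and integrated response B-score, plate-corrected, over 3 SD above library mean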
T cell HTS = modulators of CD8 T cell-vesicle binding, primary screen, mouse 2C CD8+ T cells, flow cytometry; 2C CD8+ T cell-vesicle binding; hits give low values; response (vesicle binding), % at 7 µM; hit rate 0.068% among 330,000; AID 2052, 2009;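 active = response, share of CD8 T cells binding vesicles, and their 90th percentile fluorescence all below set limits, cut at about 80% in these data, passing the limit was not always enough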;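 also: values below 100% mean blocked vesicle binding to the CD8+ T cells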
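Also added: QL9-peptide-loaded Drosophila micro-vesicles bearing Ld, ICAM-1 and B7-1; Test system: purified 2C TCR transgenic mouse naive CD8+ T cells; Measured by: cytometric PE anti-B7-1 and Alexa647 anti-CD8 signals after 1% paraformaldehyde fixation; Timing: binding step 1.5 h, 37 °C, antibody labelling 20 min, ice.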
CHT act confirm = CHT activators, confirmation, cell-based, membrane potential dye, duplicate. shares compounds with CHT PAM. CHT-expressing cells, membrane potential dye fluorescence (FDSS); % of choline EC20–EC90 response window; HEK293 expressing CHT LV-AA mutant; choline added at its EC20. activation, % at 10 µM. hit rate 91% among 2,500. AID 504833, 2011;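 active = primary screen active, with duplicate mean activation above negative control mean plus 3 SD, cut at about 11% in these data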
HEK293 MP dye = membrane potential response in parental HEK293 cells, counter-screen for CHT activator project, cell-based, membrane potential dye; shares compounds with CHT PAM; membrane potential dye fluorescence (FDSS); measured after EC20 choline addition; ratio readout change at 10 µM, hits read low; hit rate 62% among 2,500;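 active = duplicate-averaged ratio beyond 3 SD from buffer wells, up or down, though filed actives are nearly all decreases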
* hit, by the source's call; i = inactive; . = no result given. Sampled rows, rich in hits. Any-hit rate of the full collection: about 2.3%.

SMILES | Pemphigus Ab inh | CHT block | p-CIP stab down | GPR7 antag | CHT PAM | T cell HTS | CHT act confirm | HEK293 MP dye
COC1=C(Nc2ccc(OC)cc2)C(=O)c2ccccc2C1=O | 75.5 | i | -5.6 | -4.0 | 6.51* | 165.6 | 11.8* | -64.5*
Oc1cccc(C(O)CNCc2ccc(-c3ccccc3)cc2)c1 (centres undefined) | 103.1 | i | -2.6 | 10.0 | i | 342.5 | . | .
CC(C)C(=O)N1CCC2(CC1)Oc1ccc(Cl)cc1C(=O)C21CC(c2ccccc2)=NO1 (centres undefined) | 103.6 | i | -3.4 | . | i | 434.5 | 5.8 | i
CCOc1ccc(C(=O)Nc2cc(C)on2)cc1OCC | 93.7 | i | -5.8 | -5.9 | i | 987.4 | 46.4* | -34.5*
CN(C)c1cc[n+](CC[n+]2ccc(N(C)C)cc2)cc1 | 107.8 | i | . | . | i | 254.2 | . | .
Cc1ccc(-n2c(C)cc(/C=N/NC(N)=S)c2C)cc1 | 107.2 | i | 7.9 | -2.6 | 13.9* | 377.2 | 32.5* | i
Cc1cccc(-c2cc3nc(C)cc(NCCCN(C)C)n3n2)c1 | 103.1 | i | -4.0 | -0.5 | i | 527.2 | 32.5* | -61.6*
Cc1nc2ccccn2c1C(=O)N/N=C/c1ccc([N+](=O)[O-])o1 | 95.3 | i | 17.7 | -14.1 | i | 94.7 | 31.2* | -39.2*
CCC(=O)c1ccc2c(c1)N(CCCN(C)C)c1ccccc1S2 | . | i | . | . | 9.09* | 315.9 | 28.6* | -44.5*
O=C(NC1CCCC1)c1ccc(CS(=O)(=O)Cc2ccccc2F)o1 | 102.4 | i | -28.7 | -14.1 | i | 928.5 | . | .
C=CCOC(=O)C1=C[C@@H](c2ccc(Br)cc2)[C@H](CCCO)[C@@H](OCC)O1 | 113.0 | i | -16.5 | -8.3 | 6.75* | . | 24.9* | i
O=C(O)c1ccc2c(=O)n(-c3ccc(F)c(Cl)c3)c(=S)[nH]c2c1 | 105.5 | i | -5.2 | -9.6 | i | 319.6 | . | .
COc1ccc(-n2cc(-c3ccccc3)[n+]3c2CCCCC3)cc1 | 104.0 | i | -24.3 | 5.5 | 6.51* | 105.8 | 55.2* | i
C=CCc1ccc(OCC(O)CN2CCN(c3ccccc3OC)CC2)c(OC)c1 (centres undefined) | 107.3 | i | -8.4 | 0.7 | i | 275.0 | . | .
O=C(COc1ccccc1/C=C1/NC(=O)NC1=O)Nc1ccccc1 | 100.8 | i | 0.8 | -0.2 | i | 300.3 | . | .
Cc1ccnc(NC(=O)C(C)N2C(=O)c3ccccc3S2(=O)=O)c1 (centres undefined) | 108.8 | i | . | . | 10.4* | 334.1 | 6.4 | i
COc1ccc(NC(=O)/C(C#N)=C\c2cc(C)n(-c3ccc(Oc4ccc([N+](=O)[O-])cn4)cc3)c2C)cc1 | 92.1 | i | -20.6 | -4.6 | i | 253.0 | . | .
CN(C)C(/C=C/Nc1cccc(Br)c1)=C(C#N)C#N | 106.2 | i | 4.7 | -15.3 | i | 132.6 | 49.1* | -42.4*
O=C(c1nn(Cc2ccccc2)c(=O)c2ccccc12)N1CCc2ccccc2C1 | 102.7 | i | -11.6 | 7.8 | 8.39* | 232.1 | 28.3* | i
CC1(C)CC(N2CCCC2)=CC(=[N+]2CCCCCC2)C1 | 84.1 | i | 4.2 | 25.9* | 8.65* | 280.9 | 54.0* | i
CCCCc1n(CC(=O)c2ccc(Cl)cc2)c2ccccc2[n+]1C | 94.4 | i | 7.4 | -2.4 | i | 333.6 | 13.8* | i
CCN(CC)CCNc1ccnc2cc(Cl)ccc12 | 130.3 | i | 8.7 | -0.7 | 7.4* | 315.1 | 50.9* | -84.2*
O=C(NCCO)c1cccc2c1C(=O)c1ccccc1-2 | 96.7 | i | -7.2 | 9.2 | i | 223.6 | . | .
CCC(C)NC(=O)c1ccc(N2CC3CC(C2)c2cccc(=O)n2C3)c(NC(=O)c2c(F)cccc2F)c1 (centres undefined) | 108.1 | . | . | . | . | . | . | .
CNC(=O)C1CN(C(=O)c2nn(Cc3ccccc3)c(=O)c3ccccc23)c2ccccc2O1 (centres undefined) | 94.0 | . | . | . | . | . | . | .
SMILES | Pemphigus Ab inh | CHT block | p-CIP stab down | GPR7 antag | CHT PAM | T cell HTS | CHT act confirm | HEK293 MP dye
O=C(O)c1ccc(Cl)c(NC(=O)C2CCN(S(=O)(=O)c3cccs3)CC2)c1 | 98.8 | . | . | . | . | . | . | .
COc1ccc(Cl)cc1C(=O)NC1CC(C)(C)NC(C)(C)C1 | 97.0 | . | . | . | . | . | . | .
CNC(=S)N/N=C/c1cc(C)n(-c2ccc(Cl)c(Cl)c2)c1C | . | i | -5.7 | -2.7 | 9.28* | 211.9 | 8.4 | i
COc1ccc(NC(=O)C[C@H]2C(=O)N(C3CCCCC3)C[C@@H]2c2ccc(OC)cc2)cc1 | 108.7 | . | . | . | . | . | . | .
CCOC(=O)c1c(C)n(-c2ccccc2)c2ccc(OCCN(C)C)cc12 | 118.2 | i | -3.1 | 7.1 | i | 139.8 | 31.4* | i
C=C(C)COc1ccc(-c2[nH]ncc2-c2ccccc2OC)c(O)c1 | 94.8 | i | -2.4 | -1.8 | i | 177.0 | . | .
Nc1ccccc1N=c1ssnc1Cl | 99.4 | . | 5.6 | 5.7 | . | . | . | .
CCCCOC(=O)N1CCOCCOCCOCC1 | 114.3 | i | -18.1 | -9.9 | i | 528.8 | 16.8* | i
N=c1n(CCN2CCCC2)c2ccccc2n1CC(O)c1ccco1 (centres undefined) | 107.4 | i | -6.5 | -11.2 | i | 289.9 | 38.1* | -24.9*
Cc1ccc(S(=O)(=O)Nc2nncs2)cc1 | 98.2 | i | -14.2 | -11.9 | 9.46* | 262.2 | -2.9 | i
COc1ccc(-c2ccc3c(c2)S(=O)(=O)c2cccc(C(=O)N4CCN(C5CCCCC5)CC4)c2C3=O)cc1OC | 106.5 | . | . | . | . | 269.2 | . | .
CN(c1ccc(OCc2nnc(-c3ccccc3)o2)cc1)S(=O)(=O)c1ccccc1 | 104.2 | i | -11.2 | -7.0 | i | 354.0 | 26.9* | i
